CHOP UPR activ: activators of apoptotic CHOP UPR arm, primary screen, cell-based, CHO-CHOP luciferase reporter, luminescence, uHTS; UPR activation; percent of tunicamycin response over DMSO baseline; activation, % at 10 µM; actives 0.34% (n = 330,000);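 active = at 10 µM dose, activation of 40% or more, normalized to positive control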;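 also: 100% = tunicamycin at 10 µg/mL and 0% = DMSO alone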
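Dosing – one dose, 10 µM in 0.5% DMSO · System – CHO-CHOP cells, stable luciferase reporter of PERK-eIF2a-CHOP signalling · Input – 500 cells/well · Control set – tunicamycin 10 µg/mL final as positive, DMSO-only wells as negative · Timing – 6 h compound treatment, 37 °C · Measure – % activation vs tunicamycin · Technique – luminescence read with Steady-Glo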
CHOP inh: inhibitors of CHOP promoter induction, primary screen, cell-based, unfolded protein response, luciferase reporter; inhibition, % at 10 µM; actives 3.8% (n = 220,000); CHO-K1 CHOP-promoter luciferase, tunicamycin-induced, 15-18 h;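 active = compounds that reduced the stress-induced luciferase reporter signal by more than about 70% of percent inhibition, limit read from the data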;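 also: 0% = tunicamycin plus vehicle and 100% = wells without tunicamycin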
FXN GAA850 act: FXN promoter activators, primary screen, cell-based, luciferase luminescence, HEK293 lucGAA850; AID 540364, 2011; activation, % at 6 µM; HEK293 lucGAA850 FXN promoter luciferase reporter, 24 h; percent of 10 µM SAHA response; actives 0.56% (n = 360,000);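 active = activation above the average of all compounds screened plus 3 SD, cutoff fixed separately per campaign, cut at about 7.5% in these data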;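 also: 0% = DMSO wells and 100% = 10 µM SAHA wells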
UPR XBP1 act: activators of adaptive XBP1 UPR arm, primary screen, cell-based, CHO-XBP1 luciferase reporter, luminescence, uHTS; IRE1-XBP1 UPR activation; percent of tunicamycin response, DMSO as zero; activation, % at 20 µM; actives 0.33% (n = 330,000); AID 463104, 2010;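 active = versus positive control, 20 µM dose yields 30% or more activation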;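 also: 100% = tunicamycin at 10 µg/mL and 0% = DMSO only wells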
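Material: CHO-XBP1 cells stably carrying IRE1-XBP1-driven luciferase reporter / Amount: 1000 cells per well / Compound: 20 µM, 1% DMSO / Times: 6 h treatment, 37 °C / Detection: luciferase luminescence / Measure: % activation of reporter signal versus tunicamycin and DMSO controls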
Numbers without * were called inactive; . = no result shown. This excerpt belongs to a sample that is enriched for hits.

SMILES	CHOP UPR activ	CHOP inh	FXN GAA850 act	UPR XBP1 act
Cc1ccc2c(c1)c1nc3ccccc3nc1n2C	7	.	7	12
CC(c1ccccc1)N1C(=O)/C(=C/c2ccncc2)SC1=S (centres undefined)	4	86*	-1	-4
CCOC(=O)Cc1ccc(Nc2nc3cc(-c4sccc4C)sc3c(=O)n2C)cc1	.	.	-2	.
C=C(C)C(=O)Nc1nnc(-c2ccccc2C)s1	.	0	2	.
Brc1ccccc1-c1nnc(COc2cccc3cccnc23)o1	-1	-11	-1	10
O=C(Nc1cccnc1)C1Cc2c(-c3cccc(F)c3)ccnc2O1 (centres undefined)	.	.	0	.
Cc1cnc(NC(=O)c2ccc(-c3nc4ccccc4s3)o2)s1	2	74*	3	1
CC(C)CSc1nc(N2CCOCC2)c2c(c1C#N)CC(C)(C)SC2	-1	36	4	-1
COCCN(C(=O)CSc1nnc(-c2ccc(F)cc2)n1N)c1c(N)n(CC(C)C)c(=O)[nH]c1=O	.	.	-1	.
Cc1cc(C(=O)N/N=C/c2cc(Br)ccc2OC(=O)c2ccccc2)n[nH]1	-1	40	-4	7
CCOC(=O)c1cnc(SCC(=O)Nc2cc(OC)cc(OC)c2)nc1N	1	76*	-2	-4
CC(C)(C)c1cccc(/C=N/O)c1O	1	75*	-1	3
Cc1ccc(NC(=O)CSc2nnnn2-c2ccc3c(c2)OCO3)cc1C	-4	92*	0	-4
CCOC(=O)c1c(C)[nH]c(N=Nc2ccc(C)cc2)c1C	5	91*	5	12
Cc1ccc2oc(=O)cc(/C=C/c3ccccc3)c2c1	1	76*	1	0
Cn1nnnc1-c1cc(Br)ccc1NC(=O)c1ccccc1	-1	76*	0	0
CC1(C(=O)NS(=O)(=O)c2ccc(C#N)cc2)CCN1C(=O)C1(c2ccccc2)CC1 (centres undefined)	.	.	-1	.
C/C(=N\Nc1ccc(F)cc1F)c1ccc(Br)s1	0	71*	-1	1
Cc1cc(Cl)ccc1NC(=O)CSc1nnc(-c2ccncc2)n1Cc1ccco1	-1	1	-2	-1
Cc1ccc(/C=C/c2nc3ccccc3c(=O)[nH]2)cc1	-5	88*	3	-7
CCCCCNc1nc(-c2ccccc2)nc(-n2ccnc2)n1	3	72*	1	0
Cc1ccsc1/C=N/N1CCN(c2ccccc2)CC1	2	-46	7.8*	-2
CCOCCC(=O)Nc1ccc2c(c1)c(=O)n(C)n2Cc1cccc(C(F)(F)F)c1	.	.	0	.
Fc1ccc(-c2nnc(NC3=NCCCCC3)o2)cc1	-8	75*	-6	-11
COc1ccc(-c2nnc(NC(=O)c3ccc(S(=O)(=O)N4CCc5ccccc5C4)cc3)o2)cc1	10	71*	-1	0
SMILES	CHOP UPR activ	CHOP inh	FXN GAA850 act	UPR XBP1 act
CC(CCc1ccccc1)NC(=O)c1ccc(C(=O)NC(C)CCc2ccccc2)cc1 (centres undefined)	3	82*	0	-3
Cc1ccc2nc(-c3ccccc3)cn2c1	-11	76*	-13	-17
C#CCOCCOCCOCCNc1nc(N2CCN(C(=O)CCCCCCCCCCNC(=O)[C@H](CCCCN)n3cc(C)nn3)CC2)nc(N2CCN(C(=O)CCCCCCCCCCNC(=O)[C@H](CCCN=C(N)N)n3cc(C[C@@H](C)CC)nn3)CC2)n1	-1	.	.	8
C/C(=N\NC(=O)COc1ccccc1-c1ccccc1)c1cccnc1	-1	15	-5	-1
O=C(O)c1cc(OCc2ccccc2)cc(OCc2ccccc2)c1	2	.	0	-1
Cc1c(Cl)cccc1NC(=S)N=Nc1c(O)n(CN2CCOCC2)c2ccccc12	14	87*	.	7
Cc1cc(C)c2cc(C#N)c(NCCCNC(=O)c3cccnc3)nc2c1	.	.	0	.
CC1(Cc2ccccc2OC(F)(F)F)C(=O)Nc2ccc(S(=O)(=O)NC3CCCCC3)cc21 (centres undefined)	.	.	6	.
COc1ccc(C(=O)COC(=O)C2COc3ccccc3O2)c(OC)c1 (centres undefined)	.	.	0	.
Cc1ccc(NCCC(=O)c2cccs2)cc1Cl	4	80*	2	1
CC(=O)c1cc2c(cc1NC(=O)CCCC(=O)O)OCO2	-1	-2	-1	2
COc1ccc(C(=O)c2ccccc2)cc1	2	-1	4	-1
CC1CCC(C(C)C)C(OC(=O)COC(=O)c2ccc(=O)[nH]c2)C1 (centres undefined)	0	63	1	-2
O=C(NCC1COc2ccccc2O1)c1ccc(F)c(S(=O)(=O)N2CCOCC2)c1 (centres undefined)	-1	.	-1	0
CN(C(=O)c1ccc2c(c1)C(=O)N(CCC1=CCCCC1)C2=O)C1CCCCC1	3	99*	1	3
COc1ccc(-c2noc(CN3CCN(c4ccccc4F)CC3)n2)cc1OC	-2	16	2	-4
CC(=O)c1c(C)[nH]c(C(=O)N2CCN(c3ccc(F)cc3)CC2)c1C	0	84*	-1	-2
CN(/N=C/c1ccncc1)C1=NCCN1	0	.	-1	0
Cc1cc(Cl)ccc1Oc1ccc(C(N)=O)cc1[N+](=O)[O-]	1	81*	2	0
O=C(NCCc1ccccc1C(F)(F)F)c1cc(COc2ccccc2)on1	.	.	1	.
CC1(C2CC(=O)c3c(O)ccc(O)c3C2)OCCO1 (centres undefined)	.	.	-1	.
CCOc1ccccc1C(=O)NC(C(=O)OCn1nnc2ccccc2c1=O)C(C)C (centres undefined)	.	.	-1	.
Cc1cc(C)cc(NC(=O)C2CCCN(c3nc(C)cc(C)n3)C2)c1 (centres undefined)	-2	70*	-1	-1
N#Cc1nc(COc2ccc(Cl)cc2)oc1N1CCCCCC1	5	71*	-1	-1
Cc1ccc(C)c(Nc2c([N+](=O)[O-])ccc3nonc23)c1	1	.	4	13
Cc1ccccc1NC(c1cccc(Cl)c1)c1nnnn1C1CCCCC1 (centres undefined)	-1	87*	-3	3
O=C(Nc1ccc(S(=O)(=O)N2CCCC2)cc1)c1ccc(CN2CCc3ccccc3C2)cc1	6	70*	-10	-1

Screening results (PubChem BioAssay)
